Measured values: the EternaBench riboswitch data

System: MS2 coat protein
Assay: apparent Kd, MS2 coat protein; higher = weaker binding; RNA-MaP array; theophylline 2 mM where present
In short: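 Designs were transcribed by stalled E. coli RNA polymerase on Illumina sequencing-chip clusters. They were titrated with SNAP-549-labelled MS2 coat protein from 0.7 or 1.5 nM, doubling to 3 µM, in 100 mM Tris-HCl pH 7.5, 80 mM KCl, 4 mM MgCl2, BSA, DTT, yeast tRNA and Tween-20, without and then with constant ligand. The apparent Kd is the median of filtered per-cluster fits after normalisation of green signal to red-channel RNA signal and control-cluster median Fmax.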

[1] = designed as: ON switch for theophylline, no ligand
[2] = ligand present: theophylline, designed as: ON switch for theophylline
[3] = designed as: OFF switch for theophylline, no ligand
[4] = ligand present: theophylline, designed as: OFF switch for theophylline

Row | Sequence | apparent Kd [1] | apparent Kd [2] | apparent Kd [3] | apparent Kd [4]
1 | GGUGGGACUUGUGAUACCAGCCCAAUUCGAAUCGAAUUGCACAUGAGGAUCACCCAUGUCGGCCCUUGGCAGCAUGAGUAUUUAU | 312 nM | 16.8 nM | – | –
2 | GAUGAACUAUAUGAUACCAGACAACAUGAGGAUCACCCAUGUGAUUGUCGUCCUCUGCCUGUCCCUUGGCAGCGUAUAGUUUAUC | – | – | 33.8 nM | 229 nM
3 | AACCGAGGCUAUCCUCUACGACUAUGUGAUACCAGAAUAAUUUUAUUCCCUUGGCAGCAUGACAUGAGGAUCACCCAUGUCUCUU | 39.2 nM | 58.2 nM | – | –
4 | CCAUAUGUAACUGAUACCAGUGUACUGACAUGAGGAUCACCCAUGUUGGGUUUUGUUGUACACCCUUGGCAGCAGAAUCAUAUGG | – | – | 62.4 nM | 80.4 nM
5 | GGAUAGAUAGGAGAUACCAGAUACAUCAACAUGAGGAUCACCCAUGUGUCUGCACUAAGUGUCCCUUGGCAGCUCGGAGAUCUGA | 32.3 nM | 20.5 nM | – | –
6 | ACGACGCAUAGUGAUACCAGUAGAACAUGAGGAUCACCCAUGUCUGUGACGCACAAACUCUGCCCUUGGCAGCACUAUGCGUCAG | 10.8 nM | 17.4 nM | – | –
7 | UAAAAUAAUAAUGAUACCAGCCCUCCCUCCCGGGACAUGAGGAUCACCCAUGUCUCUCCCGGCCCUUGGCAGCAUAAAUAAUAAU | 11.1 nM | 14.2 nM | – | –
8 | AUCGUACCUGAUGAUACCAGCAAUUGCUCGUAACAUGAGGAUCACCCAUGUGAUCAGUGAUGCCCUUGGCAGCAUGAUCGGUGCA | 262 nM | 35.4 nM | – | –
9 | ACUUGGUGGUGAUCCCUGCCAAGAGGUGAUACCAGCAUCGAAAGAUGCCCUUGGCAGCACCAACAUGAGGAUCACCCAUGUAAUA | 156 nM | 157 nM | – | –
10 | CUCGAGUUAUGAGAUACCAGACUAUAGUUUACAUGAGGAUCACCCAUGUUAUGGGUGGUGGUCCCUUGGCAGCUCAUAUGUUUAA | – | – | 60.1 nM | 284 nM
11 | AUAACAUGAGGAUCACCCAUGUAAGCAGAUACCAGCUAGGAAACUAGCCCUUGGCAGCUGCAAUCCUCAUGUAUUGCAGCUGCAA | – | – | 15.7 nM | 36.2 nM
12 | GUAUGGAAACAUACUAGGGUAUCAUGAGAUACCAGUACAGAAAUGUACCCUUGGCAGCUCUAGCAUACAUGAGGAUCACCCAUGU | – | – | 14 nM | 22.9 nM
13 | AUAUGAUCAUAUGAUACCAGAAAUGGUAUUCCUUUGUUUCUUACAUGAGGAUCACCCAUGUUCCCUUGGCAGCAUAUGAUCAUAU | – | – | 187 nM | 251 nM
14 | GAGCUGAUGUAGAGCUAAUAUAAGAGAGAUACCAGUACAGAAAUGUACCCUUGGCAGCUCAACUUUACAUGAGGAUCACCCAUGU | – | – | 13.9 nM | 16.9 nM
15 | ACACCGAAAGGUGCAUUUACCUUAUCAGAUACCAGACUUUACGUUGUCCCUUGGCAGCUGUAUCACAUGAGGAUCACCCAUGUUG | 15.5 nM | 16.5 nM | – | –
16 | AUACCUAUUGAGUCGUGUUUCUAUUCAGAUACCAGACUUUUCGUUGUCCCUUGGCAGCUGUUUUACAUGAGGAUCACCCAUGUUG | – | – | 15 nM | 17.5 nM
17 | ACAAGUCCUCAUGAUACCAGCGAUGAGACAAAGUCUCAACAUGAGGAUCACCCAUGUACUCGCCCUUGGCAGCAUACGGUUUUUG | 415 nM | 43.6 nM | – | –
18 | AUCUCAUAGAGUGAUACCAGACUACAUGAGGAUCACCCAUGUUACAUUUAAAUAUCAUUUGUCCCUUGGCAGCACAUGAAGUACA | – | – | 28 nM | 18 nM
19 | GGAAGCAGGACUGAUACCAGUCCAGCGAAUCAUACGACGCAACAUGAGGAUCACCCAUGUGACCCUUGGCAGCAGACUGCUACCG | 31.5 nM | 13.7 nM | – | –
20 | UGUUUGGUGCGCGAGUGUUGGAUAAAUGAUACCAGUGUAGAUGUACGCCCUUGGCAGCGUAUCCGAACAUGAGGAUCACCCAUGU | 37.7 nM | 67.2 nM | – | –
21 | AGCAUACAUUCUGAUACCAGAGACAUGAGGAUCACCCAUGUCCGAUCGUCCUGCCUCAGACUCCCUUGGCAGCAGGAUGUGUGCU | – | – | 13.9 nM | 33.4 nM
22 | AAAAUAAAUAAAACACGUAACAUGAAGGAUACCAGACCGGAAACGGUCCCUUGGCAGCCUCUACAUGAGGAUCACCCAUGUCGUG | 238 nM | 30.9 nM | – | –
23 | UGACAUUGCUCAGAUACCAGACAUGAGGAUCACCCAUGUACCAAGAAAACGUACAUAAAUGUCCCUUGGCAGCUGAGCAAUGUCU | – | – | 524 nM | 713 nM
24 | CAGCCUGAUUGGUAAAUCCCUCAUCGUGAUACCAGUCGAGUGAUCGACCCUUGGCAGCACAUGAGGAUCACCCAUGUGCGCGUAA | – | – | 26.7 nM | 29.8 nM
25 | AUCGUACCUGAUGAUACCAGCAAUUGCUCGUAACAUGAGGAUCACCCAUGUGACCAGUGAUGCCCUUGGCAGCAUGAUCGGUGCA | 53.8 nM | 12.4 nM | – | –
26 | AUGUCGUUGAAUAUAGCGGCUUGGAGUGAUACCAGCAUGAUCCAAUGCCCUUGGCAGCAUAACAUGAGGAUCACCCAUGUUCCAG | 57.6 nM | 74.6 nM | – | –
